Data set [1] is described as follows: Inhibition of IDH.
Data set [2] can be described thus: (§1) Inhibition of G6PD-mediated NADPH production in mouse 3T3-L1 cells. The class given is cell-based. Summed up:
(§2)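 Fully differentiated 3T3-L1 adipocytes were lysed in NETN buffer and spun at 4 °C; supernatants were used at once. 1.0 µg protein was incubated at 30 °C with inhibitor (DMSO <0.2% v/v) in 0.1 mol/L Tris pH 7.5, 150 mmol/L NaCl, 6 mmol/L MgCl2, 0.5 mmol/L G6P, 0.5 mmol/L 6-phosphogluconate and 0.25 mmol/L NADP+. Total NADPH production was normalized to Bradford protein. Values are means of three independent experiments.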

A further data set deals with Homo sapiens. Nature of the data set: Plasma concentration in human at 50 mg, po. The following applies: in vivo.
Data set [3] concerns 3T3-L1. Nature of the data set: Ratio of IC50 for yeast G6PD to IC50 for G6PD-mediated NADPH production in mouse 3T3-L1 cells. The class given is cell-based.
The target in data set [4] is 6-phosphogluconate dehydrogenase, decarboxylating (Saccharomyces cerevisiae) (UniProt P38720). Nature of the data set: Inhibition of 6PGD.
Sequence of 6-phosphogluconate dehydrogenase, decarboxylating (Saccharomyces cerevisiae) (P38720 whole entry, looked up): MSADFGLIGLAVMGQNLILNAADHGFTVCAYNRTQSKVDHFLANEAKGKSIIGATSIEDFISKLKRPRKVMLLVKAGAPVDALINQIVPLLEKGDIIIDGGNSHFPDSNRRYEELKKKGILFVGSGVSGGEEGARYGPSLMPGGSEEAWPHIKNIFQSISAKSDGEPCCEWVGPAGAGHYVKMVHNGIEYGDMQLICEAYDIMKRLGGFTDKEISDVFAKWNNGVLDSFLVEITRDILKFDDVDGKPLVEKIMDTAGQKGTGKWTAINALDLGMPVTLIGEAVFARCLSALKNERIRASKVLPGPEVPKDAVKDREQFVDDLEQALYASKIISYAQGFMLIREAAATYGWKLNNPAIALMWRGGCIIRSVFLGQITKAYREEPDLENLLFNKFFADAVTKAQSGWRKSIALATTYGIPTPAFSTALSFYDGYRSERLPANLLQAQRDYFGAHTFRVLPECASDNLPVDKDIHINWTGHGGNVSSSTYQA
Data set [5] concerns the target T1, Glucose-6-phosphate 1-dehydrogenase (Saccharomyces cerevisiae S288c, UniProt P11412).
T1 sequence (P11412 whole entry): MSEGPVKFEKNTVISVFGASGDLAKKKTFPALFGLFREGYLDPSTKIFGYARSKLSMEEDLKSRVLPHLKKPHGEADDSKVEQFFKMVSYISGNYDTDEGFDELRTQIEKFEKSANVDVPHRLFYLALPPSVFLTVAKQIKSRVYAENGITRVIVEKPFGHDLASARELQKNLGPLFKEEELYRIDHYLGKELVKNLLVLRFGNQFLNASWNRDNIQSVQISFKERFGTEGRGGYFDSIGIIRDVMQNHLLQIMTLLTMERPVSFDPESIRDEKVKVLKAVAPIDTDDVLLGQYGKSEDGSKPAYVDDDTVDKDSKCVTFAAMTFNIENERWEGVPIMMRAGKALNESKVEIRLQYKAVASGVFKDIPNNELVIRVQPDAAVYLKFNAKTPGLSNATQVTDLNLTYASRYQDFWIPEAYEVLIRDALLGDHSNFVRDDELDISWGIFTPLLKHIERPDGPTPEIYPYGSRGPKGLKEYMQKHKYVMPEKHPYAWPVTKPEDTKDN
Nature of the data set: Inhibition of yeast G6PD.

Data set [6] has as its system 3T3-L1. Described as §1. Type of data set: cell-based. Summed up: as §2
For data set [7], the system named is 3T3-L1. Nature of the data set: Inhibition of G6PD-mediated NADPH production in mouse 3T3-L1 cells at above 100 umol/L. The class given is cell-based. Summed up:
as §2

Structures are written as SMILES. Activity calls are given as the source filed them. The rule behind the calls is not given here. A value given as a limit tells only on which side of the number the result lay.

The IC50 is the concentration that gives 50% inhibition. Lower therefore signals greater potency in that assay. In the case of `O=C(O[C@@H]1Cc2c(O)cc(O)cc2O[C@@H]1c1cc(O)c(O)c(O)c1)c1cc(O)c(O)c(O)c1` [EPIGALOCATECHIN GALLATE], the IC50 in data set [1] came out at 6.44 µM; in data set [2] it was 25 µM; in data set [4] it was 0.72 µM; in data set [5], 0.25 µM. The concentration in the data set on Homo sapiens turned out to be 300 nM. For the same compound, the Ratio IC50 with 3T3-L1 [3] came out at 100.
With `O=C(O[C@@H]1Cc2c(O)cc(O)cc2O[C@H]1c1ccc(O)c(O)c1)c1cc(O)c(O)c(O)c1` [(-)-CATECHINGALLATE], the IC50 in data set [1] came out at 6.62 µM; in data set [2] it was 25 µM; in data set [4], 1.28 µM; in data set [5], 0.24 µM. For the same compound, the Ratio IC50 in the data set with 3T3-L1 [3] was 100.
`Oc1cccc(/C=N/NC(=S)N/N=C/c2cccc(O)c2O)c1O` displayed an IC50 in data set [5] of 56.4 µM.
`Oc1cc(O)c2c(c1)O[C@H](c1cc(O)c(O)c(O)c1)[C@H](O)C2` [EPIGALLOCATECHIN]: the IC50 in data set [1] and in data set [5] was greater than 1000 µM in each case. For the same compound, in the data set on 3T3-L1 [6], the result was inactive.
Turning to `CCOc1cccc(-c2cc(C(=O)N/N=C/c3ccccc3O)[nH]n2)c1`, in data set [5], the IC50 is 21.8 µM.
Consider `Oc1cc(O)c2c(c1)O[C@@H](c1cc(O)c(O)c(O)c1)[C@H](O)C2` [(-)-GALLOCATECHIN], for which the IC50 in data set [1] and in data set [5] was greater than 1000 µM each time. Besides, the outcome in the data set with 3T3-L1 [6] was inactive.
In the case of `Oc1cc(O)c2c(c1)O[C@@H](c1ccc(O)c(O)c1)[C@H](O)C2` [(-)-CATECHIN], the IC50 in data set [1] and in data set [5] was greater than 1000 µM in each case. Also, the outcome in the data set with 3T3-L1 [6] was inactive.
Turning to `O=C(O[C@@H]1Cc2c(O)cc(O)cc2O[C@H]1c1cc(O)c(O)c(O)c1)c1cc(O)c(O)c(O)c1` [GALLOCATECHIN GALLATE], the IC50 in data set [1] came out at 2.72 µM; in data set [2], 25 µM; in data set [4], 1.45 µM; in data set [5], 0.23 µM. For the same compound, the Ratio IC50 in the data set on 3T3-L1 [3] stood at 100.
In the case of `Oc1cc(O)c2c(c1)O[C@H](c1ccc(O)c(O)c1)[C@H](O)C2` [(-)-EPICATECHIN], the IC50 in data set [1] and in data set [5] was greater than 1000 µM in each case. The outcome in the data set on 3T3-L1 [6] was inactive.
A word on the inhibition: it is the drop in the measured response relative to a control, in per cent. Read a high inhibition as a strong effect. In turn, `C[C@]12CC[C@H](O)CC1=CC[C@@H]1[C@@H]2CC[C@]2(C)C(=O)CC[C@@H]12` returned an inhibition in the data set with 3T3-L1 [7] of 40%.
In the case of `O=C(O[C@@H]1Cc2c(O)cc(O)cc2O[C@@H]1c1ccc(O)c(O)c1)c1cc(O)c(O)c(O)c1` [EPICATECHIN GALLATE], the IC50 is 10.8 µM in data set [1], 25 µM in data set [2], 1.21 µM in data set [4] and 0.18 µM in data set [5]. Besides, the Ratio IC50 in the data set on 3T3-L1 [3] came out at 100.

Values taken from ChEMBL document CHEMBL1143070, “Catechin gallates are NADP+-competitive inhibitors of glucose-6-phosphate dehydrogenase and other enzymes that employ NADP+ as a coenzyme” (Bioorg Med Chem, 2008).
